Our source for the Activity values is ChEMBL document CHEMBL2311423, “Novel carbocyclic nucleoside analogs suppress glomerular mesangial cells proliferation and matrix protein accumulation through ROS-dependent mechanism in the diabetic milieu” (Bioorg Med Chem Lett, 2013).

What all share (format): functional
Assay [1] can be described thus: Antidiabetic nephropathic activity in rat glomerular mesangial cells assessed as reduction of high-glucose induced fibronectin expression at 10 uM treated 12 to 24 hrs after serum-deprivation measured after 24 hrs by Western blot analysis relative to beta-actin expression. (In western blotting, separated proteins are transferred to a membrane and probed.)
Assay [2] is described as follows: Antidiabetic nephropathic activity in rat glomerular mesangial cells assessed as reduction of high-glucose induced fibronectin expression at 1 uM treated 12 to 24 hrs after serum-deprivation measured after 24 hrs by Western blot analysis relative to beta-actin expression.
A short description of assay [3]: Antidiabetic nephropathic activity in rat glomerular mesangial cells assessed as reduction of high-glucose induced NADPH-dependent ROS production by measuring NADPH oxidase activity at 1 uM treated 12 after serum-deprivation measured after 24 hrs by DHE staining. Put shortly:
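Rat glomerular mesangial cells serum-deprived 12 h, then given high glucose (25 mM) for 24 h with or without compound. NADPH-dependent superoxide generation (NADPH oxidase activity) measured in parallel with DHE staining. Superoxide expressed as relative light units per mg protein.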

The species entered for a further assay is Rattus norvegicus. In words: Antidiabetic nephropathic activity in rat glomerular mesangial cells assessed as reduction of high-glucose induced cell proliferation at 1 to 10 uM treated 12 after serum-deprivation measured after 24 hrs by MTT assay. Put shortly:
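Rat glomerular mesangial cells serum-deprived 12 h, then given high glucose (25 mM) for 24 h with or without compound at different concentrations. Proliferation read by MTT assay after 24 h, compared against normal-glucose cells.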
In general terms: Tetrazolium dyes change colour on reduction, which living cells bring about.

Active and inactive are the calls of the source. No cut-off for these calls is given here.

Turning to `CC(=O)OC[C@@H]1C[C@@H](n2ccc(=O)n(C(=O)c3ccccc3)c2=O)C[C@@H]1COC(C)=O`, the Activity in assay [1] came to 57 a.u; in assay [2], 64 a.u.

In the case of `CC(=O)OC[C@@H]1CC(n2cc(C)c(=O)n(C(=O)c3ccccc3)c2=O)C[C@H]1COC(C)=O` (racemic), the Activity was 53 a.u in assay [1] and 59 a.u in assay [2].

Regarding `CCOC(=O)[C@@H]1CC(n2ccc(=O)n(C(=O)c3ccccc3)c2=O)C[C@H]1C(=O)OCC` (racemic), the Activity in assay [1] worked out at 60 a.u; in assay [2] it was 67 a.u.

In the case of `CC(=O)OC[C@@H]1C[C@@H](n2cc(C)c(=O)n(C(=O)c3ccccc3)c2=O)C[C@@H]1COC(C)=O`, the Activity in assay [1] was 40 a.u; in assay [2], 65 a.u.

For the compound `CC(=O)OC[C@@H]1CC(n2ccc(=O)n(C(=O)c3ccccc3)c2=O)C[C@H]1COC(C)=O` (racemic), the Activity worked out at 52 a.u in assay [1] and 55 a.u in assay [2].

On to `CCOC(=O)[C@@H]1CC(n2cc(C)c(=O)n(C(=O)c3ccccc3)c2=O)C[C@H]1C(=O)OCC` (racemic), for which the Activity in assay [1] is 20 a.u; in assay [2], 25 a.u. For the same compound, the outcome (in assay [3]; in the assay filed under Rattus norvegicus) was Active.

On to `CCOC(=O)[C@H]1C[C@H](n2ccc(=O)n(C(=O)c3ccccc3)c2=O)C[C@H]1C(=O)OCC`, for which the Activity in assay [1] amounted to 20 a.u; in assay [2], 26 a.u. Besides, the result (in assay [3]; in the assay filed under Rattus norvegicus) was Active.

With `CCOC(=O)[C@H]1C[C@H](n2cc(C)c(=O)n(C(=O)c3ccccc3)c2=O)C[C@H]1C(=O)OCC`, the Activity in assay [1] was 66 a.u; in assay [2], 68 a.u.
